Measurements as given in ChEMBL document CHEMBL1165943, “Design and synthesis of new anticancer pyrimidines with multiple-kinase inhibitory effect” (Bioorg Med Chem, 2010).

Key:
[1] = system: HL-60(TB); test: Cytotoxicity against human HL-60(TB) cells assessed as cell growth at 10 uM after 48 hrs by sulforhodamine B assay; format: functional; conditions: HL-60, 48 h, read-out: Activity
How it was run: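 Five-concentration HL-60(TB) test in RPMI 1640 with 5% FBS and 2 mM L-glutamine. Cells are plated at 5,000–40,000/well and a TCA-fixed time-zero plate is read at drug addition after 24 h. Drug is dissolved in DMSO and given as five 10-fold or ½log dilutions for 48 h at 37 °C, 5% CO2. Settled cells are fixed with TCA, stained with SRB and read at 515 nm.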

[2] = system: HOP-92; test: Cytotoxicity against human HOP92 cells assessed as cell growth at 0.01 uM after 48 hrs by sulforhodamine B assay; format: functional; conditions: HOP-92, 48 h, read-out: Activity
[3] = system: SK-OV-3; test: Cytotoxicity against human SKOV3 cells assessed as cell growth at 0.01 uM after 48 hrs by sulforhodamine B assay; format: functional; conditions: SK-OV-3, 48 h, read-out: Activity
[4] = system: HT-29; test: Cytotoxicity against human HT-29 cells assessed as cell growth at 0.01 uM after 48 hrs by sulforhodamine B assay; format: functional; conditions: HT-29, 48 h, read-out: Activity
[5] = system: SW-620; test: Cytotoxicity against human SW620 cells assessed as cell growth at 0.001 uM after 48 hrs by sulforhodamine B assay; format: functional; conditions: SW-620, 48 h, read-out: Activity
[6] = system: EKVX; test: Cytotoxicity against human EKVX cells assessed as cell growth at 100 nM after 48 hrs by sulforhodamine B assay; format: functional; conditions: read-out: Activity
[7] = system: KM12; test: Cytotoxicity against human KM12 cells assessed as cell growth at 0.01 uM after 48 hrs by sulforhodamine B assay; format: functional; conditions: KM12, 48 h, read-out: Activity
[8] = system: OVCAR-4; test: Cytotoxicity against human OVCAR4 cells assessed as cell growth at 100 nM after 48 hrs by sulforhodamine B assay; format: functional; conditions: OVCAR-4, 48 h, read-out: Activity
[9] = system: CCRF-CEM; test: Cytotoxicity against human CCRF-CEM cells assessed as cell growth at 100 nM after 48 hrs by sulforhodamine B assay; format: functional; conditions: read-out: Activity
[10] = system: OVCAR-5; test: Growth inhibition of human OVCAR5 cells after 48 hrs by sulforhodamine B assay; format: functional, cell-based; conditions: OVCAR-5, 48 h; for CC50: read-out: LC50 (the source's name)
How it was run: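 Cells grown in RPMI 1640 with 5% FBS and 2 mM L-glutamine, seeded at 5,000–40,000 cells/well according to doubling time. After 24 h, time-zero plates are TCA-fixed. Five concentrations (10-fold or ½log dilutions, DMSO stocks) are applied for 48 h at 37 °C, 5% CO₂. Cells are TCA-fixed, SRB-stained and read at 515 nm. IC₅₀ is taken from [(Ti−Tz)/(C−Tz)]×100 = 50.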

[11] = system: NCI/ADR-RES; test: Cytotoxicity against human NCI/ADR-RES cells assessed as cell growth at 1 uM after 48 hrs by sulforhodamine B assay; format: functional; conditions: read-out: Activity
[12] = system: MDA-MB-468; test: Cytotoxicity against human MDA-MB-468 cells assessed as cell growth at 10 uM after 48 hrs by sulforhodamine B assay; format: functional; conditions: MDA-MB-468, 48 h, read-out: Activity
[13] = system: HCT-116; test: Cytotoxicity against human HCT116 cells assessed as cell growth at 0.01 uM after 48 hrs by sulforhodamine B assay; format: functional; conditions: HCT-116, 48 h, read-out: Activity
[14] = system: OVCAR-8; test: Cytotoxicity against human OVCAR8 cells assessed as cell growth at 0.001 uM after 48 hrs by sulforhodamine B assay; format: functional; conditions: OVCAR-8, 48 h, read-out: Activity
[15] = system: 786-0; test: Cytotoxicity against human 786-0 cells assessed as cell growth at 100 nM after 48 hrs by sulforhodamine B assay; format: functional; conditions: 786-0, 48 h, read-out: Activity
How it was run: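 Cells grown in RPMI 1640 with 5% FBS and 2 mM L-glutamine, seeded at 5,000–40,000 cells/well by doubling time. Time-zero plates TCA-fixed after 24 h. Five concentrations (10-fold or half-log dilutions from DMSO stock) added; 48 h at 37 °C, 5% CO2. Cold TCA fixation (final 10%, 60 min, 4 °C), 0.4% SRB stain, dye solubilized in 10 mM trizma base, A515.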

[16] = system: NCI-H322M; test: Cytotoxicity against human NCI-H322M cells assessed as cell growth at 10 uM after 48 hrs by sulforhodamine B assay; format: functional; conditions: read-out: Activity
[17] = system: CAKI-1; test: Cytotoxicity against human Caki1 cells assessed as cell growth at 100 nM after 48 hrs by sulforhodamine B assay; format: functional; conditions: CAKI-1, 48 h, read-out: Activity
[18] = system: HCT-15; test: Cytotoxicity against human HCT15 cells assessed as cell growth at 0.001 uM after 48 hrs by sulforhodamine B assay; format: functional; conditions: HCT-15, 48 h, read-out: Activity
[19] = system: UO-31; test: Cytotoxicity against human UO31 cells assessed as cell growth at 0.001 uM after 48 hrs by sulforhodamine B assay; format: functional; conditions: UO-31, 48 h, read-out: Activity
[20] = system: SNB-19; test: Cytotoxicity against human SNB19 cells assessed as cell growth at 0.01 uM after 48 hrs by sulforhodamine B assay; format: functional; conditions: SNB-19, 48 h, read-out: Activity
[21] = system: A498; test: Growth inhibition of human A498 cells after 48 hrs by sulforhodamine B assay; format: functional, cell-based; conditions: A498, 48 h; for CC50: read-out: LC50 (the source's name)
How it was run: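 Five-dose SRB assay. Cells in RPMI 1640 with 5% FBS and 2 mM L-glutamine were seeded at 5,000–40,000 cells/well, with a TCA-fixed time-zero plate (Tz) taken at 24 h. Compound stocks were in DMSO, serially diluted 10-fold or ½-log to five concentrations, and incubated 48 h at 37 °C. Plates were stained with SRB and read at 515 nm. IC₅₀ was taken where [(Ti−Tz)/(C−Tz)]×100 = 50.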

[22] = system: HCT-116; test: Cytotoxicity against human HCT116 cells assessed as cell growth at 10 uM after 48 hrs by sulforhodamine B assay; format: functional; conditions: HCT-116, 48 h, read-out: Activity
[23] = Cytotoxicity against human RPMI8266 cells assessed as cell growth at 0.001 uM after 48 hrs by sulforhodamine B assay; format: functional; conditions: read-out: Activity
[24] = Cytotoxicity against human Hs 578T cells assessed as cell growth at 0.01 uM after 48 hrs by sulforhodamine B assay; format: functional; conditions: read-out: Activity
[25] = system: SW-620; test: Cytotoxicity against human SW620 cells assessed as cell growth at 100 nM after 48 hrs by sulforhodamine B assay; format: functional; conditions: SW-620, 48 h, read-out: Activity
[26] = system: HCT-15; test: Cytotoxicity against human HCT15 cells assessed as cell growth at 1 uM after 48 hrs by sulforhodamine B assay; format: functional; conditions: HCT-15, 48 h, read-out: Activity
[27] = molecular target: Aurora kinase A (Homo sapiens) (UniProt O14965); test: Inhibition of Aurora A at 10 uM by HotSpot assay
Sequence of Aurora kinase A (Homo sapiens) (O14965 whole entry): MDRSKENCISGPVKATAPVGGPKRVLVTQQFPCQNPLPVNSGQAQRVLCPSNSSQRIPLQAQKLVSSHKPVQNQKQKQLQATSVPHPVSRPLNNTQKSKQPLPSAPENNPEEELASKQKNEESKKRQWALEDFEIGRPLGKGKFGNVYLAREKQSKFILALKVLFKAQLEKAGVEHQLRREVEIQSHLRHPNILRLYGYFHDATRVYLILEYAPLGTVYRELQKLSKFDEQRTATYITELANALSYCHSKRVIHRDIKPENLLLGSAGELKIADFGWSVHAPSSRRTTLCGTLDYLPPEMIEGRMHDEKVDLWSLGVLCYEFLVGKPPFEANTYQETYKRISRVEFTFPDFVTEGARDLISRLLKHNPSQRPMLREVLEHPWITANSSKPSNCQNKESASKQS

[28] = molecular target: Proto-oncogene tyrosine-protein kinase ROS (Homo sapiens) (UniProt P08922); test: Inhibition of ROS at 10 uM by HotSpot assay
Sequence of Proto-oncogene tyrosine-protein kinase ROS (Homo sapiens) (P08922 whole entry): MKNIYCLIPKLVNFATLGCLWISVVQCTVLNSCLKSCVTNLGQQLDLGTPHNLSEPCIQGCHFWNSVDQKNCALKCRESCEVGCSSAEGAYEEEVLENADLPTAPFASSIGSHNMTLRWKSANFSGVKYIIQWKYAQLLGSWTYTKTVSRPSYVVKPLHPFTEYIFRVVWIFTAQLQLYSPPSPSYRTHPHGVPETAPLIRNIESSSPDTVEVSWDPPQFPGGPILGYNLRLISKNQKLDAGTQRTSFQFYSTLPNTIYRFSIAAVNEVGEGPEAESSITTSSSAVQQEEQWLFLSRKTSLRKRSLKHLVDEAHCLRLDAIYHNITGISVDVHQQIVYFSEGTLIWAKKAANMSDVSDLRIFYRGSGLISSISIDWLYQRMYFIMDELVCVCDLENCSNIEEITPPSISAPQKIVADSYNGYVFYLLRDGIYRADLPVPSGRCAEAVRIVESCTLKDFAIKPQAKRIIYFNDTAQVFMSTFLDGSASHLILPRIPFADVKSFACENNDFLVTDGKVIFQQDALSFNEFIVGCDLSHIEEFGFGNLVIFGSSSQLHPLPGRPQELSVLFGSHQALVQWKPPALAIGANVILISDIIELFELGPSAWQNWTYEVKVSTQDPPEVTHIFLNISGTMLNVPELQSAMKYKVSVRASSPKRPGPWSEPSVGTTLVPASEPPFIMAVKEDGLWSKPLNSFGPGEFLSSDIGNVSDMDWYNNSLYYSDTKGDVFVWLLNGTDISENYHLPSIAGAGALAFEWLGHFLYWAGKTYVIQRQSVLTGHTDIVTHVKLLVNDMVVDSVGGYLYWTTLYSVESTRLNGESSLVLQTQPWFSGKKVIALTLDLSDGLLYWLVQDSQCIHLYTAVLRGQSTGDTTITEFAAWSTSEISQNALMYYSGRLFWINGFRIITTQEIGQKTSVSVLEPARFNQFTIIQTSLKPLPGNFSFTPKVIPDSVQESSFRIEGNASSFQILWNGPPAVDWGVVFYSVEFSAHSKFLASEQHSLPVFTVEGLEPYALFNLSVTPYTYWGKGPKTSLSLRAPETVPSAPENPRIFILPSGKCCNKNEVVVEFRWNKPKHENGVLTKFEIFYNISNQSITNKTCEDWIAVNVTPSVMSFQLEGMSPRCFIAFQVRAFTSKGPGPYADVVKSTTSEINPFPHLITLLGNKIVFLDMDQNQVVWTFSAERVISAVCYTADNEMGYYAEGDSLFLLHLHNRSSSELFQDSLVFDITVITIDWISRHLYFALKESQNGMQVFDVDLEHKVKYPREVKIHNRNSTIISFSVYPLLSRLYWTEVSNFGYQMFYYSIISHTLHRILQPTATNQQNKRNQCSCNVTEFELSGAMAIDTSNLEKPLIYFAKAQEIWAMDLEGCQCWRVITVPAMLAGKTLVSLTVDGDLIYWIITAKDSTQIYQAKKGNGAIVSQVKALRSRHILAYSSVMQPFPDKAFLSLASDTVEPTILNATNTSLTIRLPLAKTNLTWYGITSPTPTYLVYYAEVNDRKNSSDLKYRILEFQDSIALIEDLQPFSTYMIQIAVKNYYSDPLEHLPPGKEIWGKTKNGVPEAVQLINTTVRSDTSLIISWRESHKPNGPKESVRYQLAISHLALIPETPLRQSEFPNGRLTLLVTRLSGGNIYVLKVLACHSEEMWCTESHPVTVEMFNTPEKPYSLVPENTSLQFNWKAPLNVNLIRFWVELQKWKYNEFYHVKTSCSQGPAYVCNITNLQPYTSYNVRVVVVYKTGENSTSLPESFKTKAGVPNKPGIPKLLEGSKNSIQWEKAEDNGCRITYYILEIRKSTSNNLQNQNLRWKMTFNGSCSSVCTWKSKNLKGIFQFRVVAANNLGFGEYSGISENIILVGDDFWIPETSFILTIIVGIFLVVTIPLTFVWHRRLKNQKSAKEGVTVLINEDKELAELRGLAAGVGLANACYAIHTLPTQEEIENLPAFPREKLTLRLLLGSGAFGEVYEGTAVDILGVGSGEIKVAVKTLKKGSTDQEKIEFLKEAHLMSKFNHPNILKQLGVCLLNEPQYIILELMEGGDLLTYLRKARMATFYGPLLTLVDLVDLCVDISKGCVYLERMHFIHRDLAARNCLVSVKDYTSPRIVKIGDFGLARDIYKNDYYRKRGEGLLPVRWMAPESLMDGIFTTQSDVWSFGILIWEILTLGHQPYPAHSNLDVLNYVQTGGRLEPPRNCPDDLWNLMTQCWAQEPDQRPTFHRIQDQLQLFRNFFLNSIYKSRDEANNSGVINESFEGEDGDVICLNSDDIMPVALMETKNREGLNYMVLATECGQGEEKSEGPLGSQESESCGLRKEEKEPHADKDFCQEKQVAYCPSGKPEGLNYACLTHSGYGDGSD

[29] = molecular target: Receptor-type tyrosine-protein kinase FLT3 (Homo sapiens) (UniProt P36888); test: Inhibition of FLT3 at 10 uM by HotSpot assay
Sequence of Receptor-type tyrosine-protein kinase FLT3 (Homo sapiens) (P36888 whole entry): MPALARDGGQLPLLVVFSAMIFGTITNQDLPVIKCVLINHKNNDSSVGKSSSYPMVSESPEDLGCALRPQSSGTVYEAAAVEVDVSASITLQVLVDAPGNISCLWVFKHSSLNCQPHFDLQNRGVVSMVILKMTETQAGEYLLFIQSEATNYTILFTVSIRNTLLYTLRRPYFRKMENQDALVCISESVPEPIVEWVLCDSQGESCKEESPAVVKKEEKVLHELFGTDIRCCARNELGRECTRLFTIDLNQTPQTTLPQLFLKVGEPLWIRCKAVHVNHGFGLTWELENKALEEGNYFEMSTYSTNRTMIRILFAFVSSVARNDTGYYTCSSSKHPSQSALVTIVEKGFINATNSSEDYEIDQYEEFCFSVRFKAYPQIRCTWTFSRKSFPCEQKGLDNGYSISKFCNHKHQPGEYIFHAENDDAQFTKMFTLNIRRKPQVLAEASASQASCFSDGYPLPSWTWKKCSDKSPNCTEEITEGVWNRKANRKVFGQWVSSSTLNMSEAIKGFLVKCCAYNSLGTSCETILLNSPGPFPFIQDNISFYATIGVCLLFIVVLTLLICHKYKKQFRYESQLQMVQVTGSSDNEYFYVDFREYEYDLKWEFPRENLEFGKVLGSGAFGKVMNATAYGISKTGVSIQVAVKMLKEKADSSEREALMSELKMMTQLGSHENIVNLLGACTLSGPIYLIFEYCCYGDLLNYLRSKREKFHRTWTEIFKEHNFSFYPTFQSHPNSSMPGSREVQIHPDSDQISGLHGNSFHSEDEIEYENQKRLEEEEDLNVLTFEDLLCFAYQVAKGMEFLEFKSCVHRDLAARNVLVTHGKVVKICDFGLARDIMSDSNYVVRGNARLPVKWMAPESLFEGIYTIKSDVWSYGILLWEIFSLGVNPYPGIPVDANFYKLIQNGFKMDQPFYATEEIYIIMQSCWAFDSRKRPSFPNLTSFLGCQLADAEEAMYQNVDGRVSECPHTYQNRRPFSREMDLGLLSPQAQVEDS

SMILES: CC(=O)c1ccccc1-c1ccc(-c2ccnc(NC(=O)Nc3cc(N4CCOCC4)cc(C(F)(F)F)c3)n2)cn1
- growth at 10 µM [1]: 107%
- growth at 0.01 µM [2]: 102%
- growth at 0.01 µM [3]: 113%
- growth at 0.01 µM [4]: 105%
- growth at 0.001 µM [5]: 98%
- growth at 0.1 µM [6]: 91%
- growth at 0.01 µM [7]: 98%
- growth at 0.1 µM [8]: 92%
- growth at 0.1 µM [9]: 87%
- GI50 [10]: > 100 µM
- IC50 [10]: > 100 µM
- TGI [10]: > 100 µM
- CC50 [10]: > 100 µM
- growth at 1 µM [11]: 50%
- growth at 10 µM [12]: 65%
- growth at 0.01 µM [13]: 95%
- growth at 0.001 µM [14]: 92%
- growth at 0.1 µM [15]: 98%
- growth at 10 µM [16]: 80%
- growth at 0.1 µM [17]: 84%
- growth at 0.001 µM [18]: 98%
- growth at 0.001 µM [19]: 85%
- growth at 0.01 µM [20]: 98%
- GI50 [21]: 13 µM
- IC50 [21]: > 100 µM
- TGI [21]: > 100 µM
- CC50 [21]: > 100 µM
- growth at 10 µM [22]: 66%
- growth at 0.001 µM [23]: 101%
- growth at 0.01 µM [24]: 101%
- growth at 0.1 µM [25]: 93%
- growth at 1 µM [26]: 88%

SMILES: CC(=O)Nc1cccc(-c2ccc(-c3ccnc(NC(=O)Nc4cc(C(F)(F)F)cc(C(F)(F)F)c4)n3)cn2)c1.Cl
- growth at 0.01 µM [3]: 98%
- inhibition [27]: 60%
- growth at 0.01 µM [4]: 100%
- growth at 0.001 µM [5]: 95%
- growth at 0.1 µM [6]: 63%
- growth at 0.01 µM [7]: 99%
- growth at 0.1 µM [8]: 61%
- GI50 [10]: 11.8 µM
- IC50 [10]: 11.8 µM
- TGI [10]: 24.5 µM
- CC50 [10]: 50.8 µM
- growth at 1 µM [11]: 17%
- growth at 10 µM [12]: 100%
- growth at 0.01 µM [13]: 85%
- inhibition [28]: < 50%
- growth at 0.001 µM [14]: 102%
- growth at 0.1 µM [15]: 62%
- growth at 10 µM [16]: -62%
- growth at 0.1 µM [17]: 64%
- inhibition [29]: 50%
- growth at 0.001 µM [18]: 96%
- growth at 0.001 µM [19]: 90%
- growth at 0.01 µM [20]: 96%
- GI50 [21]: 6.13 µM
- IC50 [21]: 6.13 µM
- TGI [21]: 22.2 µM
- CC50 [21]: 59.2 µM
- growth at 10 µM [22]: 100%
- growth at 0.01 µM [24]: 99%
- growth at 0.1 µM [25]: 97%
- growth at 1 µM [26]: 18%
